Active and inactive are the calls of the source. The rule behind the calls is not given here.
Assays:
[1] = system: Mus musculus; assay: Inhibition of acetic acid induced mouse writhing assay following s.c. administration.; format: functional; settings: sc
[2] = target: T1, Opioid receptor (Rattus norvegicus) (UniProt P33533+P34975+P33535); assay: Inhibition of morphine analgesia in modified rat tail flick test.; format: functional
Summary of the method: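 Narcotic antagonist activity measured by modified rat tail-flick against an ED80 dose of morphine. Free bases dissolved by dropwise 1 N HCl, then diluted. At least five rats per dose and at least three doses per drug; AD50 determined.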

[3] = system: Mus musculus; assay: Inhibition of acetic acid induced mouse writhing assay following s.c. administration; Inactive at 50 uMol/kg.; format: functional, organism-based; settings: 50 uM
[4] = target: T1, Opioid receptor (Rattus norvegicus); assay: Inhibition of morphine analgesia in modified rat tail flick test; Inactive at 25 uMol/kg.; format: functional; settings: 25 uM
[5] = system: Mus musculus; assay: Inhibition of acetic acid induced mouse writhing assay following s.c. administration; Inactive at 30 uMol/kg.; format: functional, organism-based; settings: 30 uM
[6] = system: Mus musculus; assay: Inhibition of acetic acid induced mouse writhing assay following s.c. administration; Inactive.; format: functional, organism-based

T1 sequence (P33533 whole entry, looked up): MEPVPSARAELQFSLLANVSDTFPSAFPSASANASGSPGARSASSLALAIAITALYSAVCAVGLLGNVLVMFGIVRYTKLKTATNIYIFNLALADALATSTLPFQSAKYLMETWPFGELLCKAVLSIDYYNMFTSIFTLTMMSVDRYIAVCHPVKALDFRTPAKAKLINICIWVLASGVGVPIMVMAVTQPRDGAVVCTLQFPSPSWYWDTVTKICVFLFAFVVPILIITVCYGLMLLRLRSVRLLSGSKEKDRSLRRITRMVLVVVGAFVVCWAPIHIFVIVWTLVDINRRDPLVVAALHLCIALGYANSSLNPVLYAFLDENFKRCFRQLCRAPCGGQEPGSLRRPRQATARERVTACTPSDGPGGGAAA
T1 sequence (P33535 whole entry, looked up): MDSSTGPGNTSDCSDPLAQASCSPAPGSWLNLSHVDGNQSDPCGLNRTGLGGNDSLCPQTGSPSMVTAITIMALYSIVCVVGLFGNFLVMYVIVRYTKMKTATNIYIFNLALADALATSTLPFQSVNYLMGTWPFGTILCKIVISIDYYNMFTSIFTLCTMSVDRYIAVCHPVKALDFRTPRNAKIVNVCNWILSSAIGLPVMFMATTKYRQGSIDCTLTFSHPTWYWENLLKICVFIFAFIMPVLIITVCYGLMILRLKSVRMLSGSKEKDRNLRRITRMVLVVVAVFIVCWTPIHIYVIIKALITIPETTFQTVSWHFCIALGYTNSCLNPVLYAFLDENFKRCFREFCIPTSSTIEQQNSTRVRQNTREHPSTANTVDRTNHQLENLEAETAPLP
T1 sequence (P34975 whole entry, looked up): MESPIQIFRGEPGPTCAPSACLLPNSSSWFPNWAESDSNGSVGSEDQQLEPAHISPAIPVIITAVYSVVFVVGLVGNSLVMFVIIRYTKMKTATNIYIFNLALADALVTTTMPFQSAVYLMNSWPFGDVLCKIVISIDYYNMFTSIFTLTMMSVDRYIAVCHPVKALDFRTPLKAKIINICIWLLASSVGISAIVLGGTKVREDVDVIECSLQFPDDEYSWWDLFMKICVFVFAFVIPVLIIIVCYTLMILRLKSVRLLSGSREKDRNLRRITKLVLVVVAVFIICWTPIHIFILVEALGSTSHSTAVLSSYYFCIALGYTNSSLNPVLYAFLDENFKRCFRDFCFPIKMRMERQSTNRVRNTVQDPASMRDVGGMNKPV

In the case of `O=C1CCC2C3Cc4ccc(O)cc4C2(CCN3CC2CC2)C1` (stereo unspecified), the ED50 [1] is reported as 3.3 µmol/kg and the ED50 [2] is reported as 7.4 µmol/kg.

With `C=C1CCC2C3Cc4ccc(O)cc4C2(CCN3CC2CC2)C1` (stereo unspecified) the ED50 [1] was 1.2 µmol/kg and the ED50 [2] was 0.37 µmol/kg.

`C=C1C[C@H](C)C2C3Cc4ccc(OC)cc4C2(CCN3CC2CCC2)C1` (stereo partly specified) was tested, and the ED50 [1] was 16.5 µmol/kg and the ED50 [2] was 14.1 µmol/kg.

For `C=C1CCC2C3Cc4ccc(OC)cc4C2(CCN3CC2CCC2)C1` (stereo unspecified), the ED50 [1] was 3.2 µmol/kg and the ED50 [2] was > 20 µmol/kg.

Work on `COc1ccc2c(c1)C13CCN(CC4CCC4)C(C2)C1[C@@H](C)CC(=O)C3` (stereo partly specified) yielded an ED50 [1] of 1.38 µmol/kg and an ED50 [2] of 16.4 µmol/kg.

With `CC[C@H]1CC(=O)CC23CCN(CC4CC4)C(Cc4ccc(O)cc42)C13` (stereo partly specified) the ED50 [3] was “inactive” and the ED50 [2] was 4.7 µmol/kg.

`C[C@H]1CC(=O)CC23CCN(CC4CCC4)C(Cc4ccc(O)cc42)C13` (stereo partly specified) showed an ED50 [1] of 0.29 µmol/kg and an ED50 [2] of 2.8 µmol/kg.

For `C=C1C[C@H](CC)C2C3Cc4ccc(O)cc4C2(CCN3CC2CCC2)C1` (stereo partly specified), the ED50 [1] was > 28 µmol/kg and the ED50 [2] was 21.2 µmol/kg.

`COc1ccc2c(c1)C13CCN(CC4CCC4)C(C2)C1CCC(=O)C3` (stereo unspecified) was tested, and the ED50 [4] was “inactive”.

`C=C1C[C@H](C)C2C3Cc4ccc(O)cc4C2(CCN3CC2CC2)C1` (stereo partly specified) gave an ED50 [1] of 5.3 µmol/kg and an ED50 [2] of 0.89 µmol/kg.

`CC(C)=CCN1CC[C@]2(C)c3cc(O)ccc3C[C@H]1[C@H]2C` [(+)-PENTAZOCINE] was tested, and the ED50 [1] was 12.9 µmol/kg and the ED50 [2] was 36.4 µmol/kg.

With `C=C1C[C@H](C)C2C3Cc4ccc(O)cc4C2(CCN3CC2CCC2)C1` (stereo partly specified) the ED50 [1] was 0.53 µmol/kg and the ED50 [2] was 2.5 µmol/kg.

With `C[C@H]1[C@H]2Cc3ccc(O)cc3[C@]1(C)CCN2CC1CC1` the ED50 [2] was 0.81 µmol/kg.

For `O=C1CCC2C3Cc4ccc(O)cc4C2(CCN3CC2CCC2)C1` (stereo unspecified), the ED50 [4] was “inactive”.

Molecule `CC[C@H]1CC(=O)CC23CCN(CC4CCC4)C(Cc4ccc(O)cc42)C13` (stereo partly specified) has an ED50 [1] of 0.54 µmol/kg and an ED50 [2] of 0.82 µmol/kg.

With `C=C1C[C@H](CC)C2C3Cc4ccc(O)cc4C2(CCN3CC2CC2)C1` (stereo partly specified) the ED50 [2] was 2.8 µmol/kg and the ED50 [5] was “inactive”.

In the case of `C=C1C[C@H](C)C2C3Cc4ccc(OC)cc4C2(CCN3CC2CC2)C1` (stereo partly specified), the ED50 [1] is reported as 9.5 µmol/kg and the ED50 [2] is reported as 11.3 µmol/kg.

For `COc1ccc2c(c1)[C@]13CCN(CC4CC4)[C@H](C2)[C@@H]1[C@@H](C)CC(=O)C3`, the ED50 [2] was 4.3 µmol/kg.

`C=C1CCC2C3Cc4ccc(O)cc4C2(CCN3CC2CCC2)C1` (stereo unspecified) was tested, and the ED50 [1] was 0.22 µmol/kg and the ED50 [2] was > 24 µmol/kg.

With `C=CCN1CC[C@]23c4c5ccc(O)c4O[C@H]2C(=O)CC[C@@]3(O)[C@H]1C5` the ED50 [6] was “inactive”.

`C=CCN1CC[C@]23c4c5ccc(O)c4O[C@H]2[C@@H](O)C=C[C@H]3[C@H]1C5` [NALORPHINE] was tested, and the ED50 [1] was 3.5 µmol/kg and the ED50 [2] was 2.5 µmol/kg.

`Oc1ccc2c(c1)[C@@]13CCCC[C@@]1(O)[C@@H](C2)N(CC1CCC1)CC3` showed an ED50 [2] of 2 µmol/kg.

Work on `C[C@H]1CC(=O)CC23CCN(CC4CC4)C(Cc4ccc(O)cc42)C13` (stereo partly specified) yielded an ED50 [1] of 10.2 µmol/kg and an ED50 [2] of 1.8 µmol/kg.

In the case of `O=C1CC[C@@]2(O)[C@H]3Cc4ccc(O)c5c4[C@@]2(CCN3CC2CC2)[C@H]1O5` [NALTREXONE], the ED50 [1] is reported as > 28 µmol/kg.

From ChEMBL document CHEMBL1121900, “Analgesic narcotic antagonists. 9. 6-Methylene-8 beta-alkyl-N-(cycloalkylmethyl)-3-hydroxy- or -methoxymorphinans” (1981)
